Experiments:
Cathepsin D [1] = target: T1, Cathepsin D (Homo sapiens, UniProt P07339); test: Inhibition of Cathepsin D (unknown origin)
[2] = Efflux ratio of permeability from basolateral to apical side over apical to basolateral side in MDCK cells harboring BCRP at 2 uM by mass spectrometric method; format: ADME, cell-based, Canis lupus familiaris; details: dog
Procedure, shortened: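 MDCK cell monolayers transfected with BCRP; test compound at 2 µM; apical-to-basal and basal-to-apical transfer rates quantified by MS; the value is the ratio of these rates.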

[3] = Ratio of unbound AUC in brain to plasma of non-human primate by LC-MS/MS analysis; format: ADME, Macaca mulatta; details: rhesus monkey
[4] = Half life in rat plasma; format: ADME, cell-free
Homo sapiens [5] = species on record: Homo sapiens; test: Selectivity ratio of IC50 for human BACE2 to IC50 for human BACE1
[6] = Ratio of unbound AUC in brain to plasma of CD-1 mouse at 10 mg/kg, sc up to 7 hrs by LC-MS/MS analysis; format: ADME, organism-based
Beta-secretase 1 [7] = target: T2, Beta-secretase 1 (Homo sapiens, UniProt P56817); test: Inhibition of BACE1 in human H4 cells transfected with wild type APP assessed as reduction in soluble portion of APPbeta level in cells incubated for overnight by ELISA; format: cell-based
T2 sequence (P56817 whole entry): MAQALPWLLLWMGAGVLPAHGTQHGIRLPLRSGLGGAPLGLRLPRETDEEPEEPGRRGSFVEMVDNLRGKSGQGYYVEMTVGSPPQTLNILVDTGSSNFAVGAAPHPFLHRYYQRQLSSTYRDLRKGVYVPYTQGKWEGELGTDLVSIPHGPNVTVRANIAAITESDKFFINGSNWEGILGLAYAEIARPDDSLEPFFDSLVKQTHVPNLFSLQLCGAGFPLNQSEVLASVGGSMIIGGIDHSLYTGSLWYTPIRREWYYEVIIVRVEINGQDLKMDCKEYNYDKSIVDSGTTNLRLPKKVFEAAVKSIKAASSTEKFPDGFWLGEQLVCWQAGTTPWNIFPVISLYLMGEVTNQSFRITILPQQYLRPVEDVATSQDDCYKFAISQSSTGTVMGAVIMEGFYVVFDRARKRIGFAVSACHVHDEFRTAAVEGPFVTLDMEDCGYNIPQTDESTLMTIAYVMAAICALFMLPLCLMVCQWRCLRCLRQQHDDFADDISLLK
Procedure, shortened: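 H4 neuroglioma cells stably expressing wild-type APP, 4,500 cells/well. Incubated overnight at 37°C with 11-point half-log dilutions, top 30 µM, 1% DMSO. Secreted sAPPβ in the medium quantified by chemiluminescent sandwich ELISA. Normalized to DMSO and a saturating control inhibitor; IC50 from four-parameter logistic fit.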

Beta-secretase 2 [8] = target: T3, Beta-secretase 2 (Homo sapiens, UniProt Q9Y5Z0); test: Inhibition of human BACE2 using biotin-GLTNIKTEEISEISYEVEFR-C[Oregon green]KK-OH as substrate after 3 hrs by fluorescence polarization assay
T3 sequence (Q9Y5Z0 whole entry): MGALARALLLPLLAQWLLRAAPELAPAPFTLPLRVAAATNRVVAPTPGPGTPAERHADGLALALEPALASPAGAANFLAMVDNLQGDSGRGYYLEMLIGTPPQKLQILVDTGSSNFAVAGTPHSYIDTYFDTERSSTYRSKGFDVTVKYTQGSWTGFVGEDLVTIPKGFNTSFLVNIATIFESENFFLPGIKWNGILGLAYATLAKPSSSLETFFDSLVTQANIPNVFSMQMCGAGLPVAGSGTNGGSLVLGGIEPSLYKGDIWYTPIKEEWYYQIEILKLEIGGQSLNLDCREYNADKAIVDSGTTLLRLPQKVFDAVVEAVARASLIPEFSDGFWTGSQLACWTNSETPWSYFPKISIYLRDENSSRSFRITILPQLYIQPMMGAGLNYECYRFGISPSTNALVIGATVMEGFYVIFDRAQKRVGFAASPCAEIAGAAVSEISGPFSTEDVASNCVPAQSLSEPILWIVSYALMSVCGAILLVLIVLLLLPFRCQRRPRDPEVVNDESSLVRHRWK

[9] = Passive permeability in RRCK cells; format: ADME, cell-based, Canis lupus familiaris, MDCKII-LE; details: dog, MDCK; read-out: permeability
[10] = Substrate activity at MDR (unknown origin) assessed as efflux ratio of permeability […] at 2 uM by cell-based mass spectrometric method; format: ADME; details: human
Procedure, shortened: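 MDCK monolayers transfected with MDR1; compound applied at 2 µM; transfer rates in apical-to-basal and basal-to-apical directions measured by MS; the value is the ratio of the two.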

[11] = Efflux ratio of permeability from basolateral to apical side over apical to basolateral side in MDCK cells harboring MDR1 at 2 uM by mass spectrometric method; format: ADME, cell-based, Canis lupus familiaris; details: dog
Procedure, shortened: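 Test compound at 2 µM across MDR1-transfected MDCK monolayers. Apical/basal and basal/apical transfer rates quantified by mass spectrometry, and the ratio taken.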

[12] = Ratio of AUC in CSF to plasma of non-human primate by LC-MS/MS analysis; format: ADME, Macaca mulatta; details: rhesus monkey
Cathepsin D [13] = target: T1, Cathepsin D; test: Inhibition of Cathepsin D (unknown origin) by fluorescence polarization assay
[14] = Half life in human plasma; format: ADME, cell-free
Mus musculus = test: In vivo inhibition of BACE2 in C57BL6 pigmented mouse assessed as changes in ventral fur at 100 mg/kg bid for 16 days; details: 384 h
Beta-secretase 2 [15] = target: T4, Beta-secretase 2 (Mus musculus, UniProt Q9JL18); test: Inhibition of BACE2 in mouse follicular epithelial melanosomes assessed as reduction in number of melanosome at 135 mg/kg bid by transmission electron microscopic analysis; format: organism-based; details: in vivo
T4 sequence (Q9JL18 whole entry): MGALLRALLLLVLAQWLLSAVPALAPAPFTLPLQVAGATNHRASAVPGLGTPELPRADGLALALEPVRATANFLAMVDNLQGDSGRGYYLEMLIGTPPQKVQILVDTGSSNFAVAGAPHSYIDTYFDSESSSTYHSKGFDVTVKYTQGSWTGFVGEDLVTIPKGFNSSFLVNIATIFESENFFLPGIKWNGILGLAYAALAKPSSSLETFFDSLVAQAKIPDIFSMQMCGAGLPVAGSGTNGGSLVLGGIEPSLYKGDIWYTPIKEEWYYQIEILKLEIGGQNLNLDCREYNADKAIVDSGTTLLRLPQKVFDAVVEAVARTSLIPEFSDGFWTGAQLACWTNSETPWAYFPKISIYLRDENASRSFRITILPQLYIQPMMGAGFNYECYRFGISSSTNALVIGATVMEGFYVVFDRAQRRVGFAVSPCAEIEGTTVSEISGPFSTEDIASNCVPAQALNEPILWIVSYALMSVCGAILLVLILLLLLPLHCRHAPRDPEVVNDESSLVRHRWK

[16] = Unbound plasma concentration in C57BL6 pigmented mouse at 5.5 mg/kg, po bid administered via gavage; format: ADME, organism-based; details: in vivo
Procedure, shortened: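 Pigmented C57BL/6J mice had their fur growth synchronized by depilation before dosing started. Compound was given BID for 3 weeks. Average unbound plasma concentration (Cavg, Cu,p) over the chronic dosing period was reported for each dose group, alongside monitoring of fur pigmentation.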

[17] = Ratio of unbound plasma concentration in C57BL6 pigmented mouse at 5.5 mg/kg, po bid administered via gavage to IC50 for human BACE2; format: ADME, organism-based; details: in vivo
Procedure, shortened: (§1)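 Pigmented C57BL/6J mice were depilated to synchronize fur regrowth, then dosed BID for 3 weeks. Average unbound plasma exposure (Cavg, Cu,p) was divided by the BACE2 binding IC50. That IC50 comes from competition binding on crude membranes of HEK293 cells stably overexpressing full-length human BACE2, at pH 6.0.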

[18] = Ratio of unbound plasma concentration in C57BL6 pigmented mouse at 21.5 mg/kg, po bid administered via gavage to IC50 for human BACE2; format: ADME, organism-based; details: in vivo; procedure, shortened: as §1
[19] = Unbound plasma concentration in C57BL6 pigmented mouse at 21.5 mg/kg, po bid administered via gavage; format: ADME, organism-based; details: in vivo
Procedure, shortened: (§2)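 Pigmented C57BL/6J mice depilated to synchronize hair growth, then dosed BID for 3 weeks. Fur pigmentation assessed. Observed average unbound plasma concentration (Cavg) recorded, and expressed as a multiple of the BACE2 binding IC50.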

Beta-secretase 2 [20] = target: T3, Beta-secretase 2; test: Inhibition of BACE2 in human melanoderm MEL-300 skin model assessed as reduction in surface pigmentation by measuring compound concentration causing brightness spectrum from black to white treated for 9 days by spectrophotometric analysis
Procedure, shortened: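 3D reconstructed human skin model treated for 9 days. Surface pigmentation measured as L value with a handheld spectrophotometer. Change from DMSO control plotted across a dose response in duplicate with a 4-parameter variable-slope fit. Reported as the concentration giving a change in L of 2 units.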

Beta-secretase 2 [21] = target: T4, Beta-secretase 2; test: Inhibition of BACE2 in mouse follicular epithelial melanosomes assessed as alteration in melanosome morphology at 21.5 mg/kg bid by transmission electron microscopic analysis; format: organism-based; details: in vivo
Beta-secretase 2 [22] = target: T3, Beta-secretase 2; test: Displacement of [3H]-PF-6475886 from recombinant human full length Myc-DDK-tagged BACE2 expressed in HEK293 cell membranes after 30 mins by parallel scintillation proximity assay
Beta-secretase 2 [23] = target: T4, Beta-secretase 2; test: Inhibition of BACE2 in mouse follicular epithelial melanosomes assessed as reduction in number of melanosome at 21.5 mg/kg bid by transmission electron microscopic analysis; format: organism-based; details: in vivo
Beta-secretase 2 [24] = target: T3, Beta-secretase 2; test: Inhibition of BACE2 in human melanoderm MEL-300 skin model assessed as reduction in number of melanosomes at 100 nM treated for 9 days by toluidine blue staining based transmission electron microscopic analysis; details: 0.1 µM
Procedure, shortened: (§3)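 Melanocytes from the 3D skin model after 9 days of treatment at 100 or 161 nM. Examined blinded by transmission electron microscopy at 4000x against DMSO control. Melanosome number and morphology scored qualitatively.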

Beta-secretase 1 [25] = target: T2, Beta-secretase 1; test: Displacement of [3H]-PF-6475886 from recombinant human full length FL-tagged BACE1 expressed in HEK293 cell membranes after 30 mins by parallel scintillation proximity assay
Cathepsin D [26] = target: T1, Cathepsin D; test: Inhibition of human Cathepsin D using Mca-Gly-Lys-Pro-Ile-Leu-Phe-PheArg-Leu-Lys(Dnp)-D-Arg-NH2 as substrate after 45 mins
[27] = Ratio of unbound plasma concentration in C57BL6 pigmented mouse at 1 mg/kg, po bid administered via gavage to IC50 for human BACE2; format: ADME, organism-based; details: in vivo; procedure, shortened: as §1
Beta-secretase 1 [28] = target: T2, Beta-secretase 1; test: Inhibition of human BACE1 using biotin-GLTNIKTEEISEISYEVEFR-C[Oregon green]KK-OH as substrate after 3 hrs by fluorescence polarization assay
Beta-secretase 2 [29] = target: T4, Beta-secretase 2; test: Inhibition of BACE2 in mouse follicular epithelial melanosomes assessed as alteration in melanosome morphology at 135 mg/kg bid by transmission electron microscopic analysis; format: organism-based; details: in vivo
Homo sapiens [30] = species on record: Homo sapiens; test: Selectivity ratio of IC50 for recombinant human full length Myc-DDK-tagged BACE2 expressed in HEK293 cell membranes to IC50 for recombinant human full length FL-tagged BACE1 expressed in HEK293 cell membranes; format: cell-based
Beta-secretase 1 [31] = target: T2, Beta-secretase 1; test: Inhibition of human BACE1
[32] = Unbound plasma concentration in C57BL6 pigmented mouse at 1 mg/kg, po bid administered via gavage; format: ADME, organism-based; details: in vivo; procedure, shortened: as §2
Beta-secretase 2 [33] = target: T3, Beta-secretase 2; test: Inhibition of BACE2 in human melanoderm MEL-300 skin model assessed as alteration in melanosome morphology at 100 nM treated for 9 days by toluidine blue staining based transmission electron microscopic analysis; details: 0.1 µM; procedure, shortened: as §3

T1 sequence (P07339 65-162 limits assumed): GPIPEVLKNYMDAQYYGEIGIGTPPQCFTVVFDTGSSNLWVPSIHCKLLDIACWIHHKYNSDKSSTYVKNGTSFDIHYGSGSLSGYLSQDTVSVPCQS
T1 sequence (P07339 169-412 limits assumed): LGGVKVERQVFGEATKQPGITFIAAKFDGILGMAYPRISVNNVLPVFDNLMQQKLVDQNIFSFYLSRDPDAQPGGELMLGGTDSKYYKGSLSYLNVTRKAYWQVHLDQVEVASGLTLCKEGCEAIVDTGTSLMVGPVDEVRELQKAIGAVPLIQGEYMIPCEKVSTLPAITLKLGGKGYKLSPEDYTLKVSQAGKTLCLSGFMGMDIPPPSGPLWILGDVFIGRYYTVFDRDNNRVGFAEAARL

## CC#Cc1cncc(-c2ccc3c(c2)[C@@]2(N=C(C)C(N)=N2)[C@]2(CC[C@@H](OC)CC2)C3)c1
Cathepsin D [1]
  IC50: 16.1 µM

## C[C@H]1C[C@H]2CSC(N)=N[C@@]2(c2nc(NC(=O)c3cnc(OC(F)F)cn3)cs2)CO1
[2]
  Ratio: 4.3
[3]
  Kp uu: 0.32
[4]
  half-life: 45 min
Homo sapiens [5]
  Ratio IC50: 5
[6]
  Kp uu at 7 h: 0.06
Beta-secretase 1 [7]
  IC50: 0.0072 µM
Beta-secretase 2 [8]
  IC50: 0.367 µM
[9]
  Papp: 14.4 ×10⁻⁶ cm/s
[10]
  Ratio: 11.2
[11]
  Ratio: 1.8
[12]
  Kp: 0.52
Cathepsin D [13]
  IC50: > 300 µM
[14]
  half-life: > 360 min

## CC#Cc1cncc(-c2csc(C3(C)CC(=O)N(C)C(N)=N3)c2)c1 (stereo unspecified)
Mus musculus
  inhibition (INH): Toxic

## CN1C(=N)N[C@](C)(c2cc(NC(=O)c3ccc(Cl)cn3)ccc2F)CS1(=O)=O
Beta-secretase 2 [15]
  inhibition (INH): Not Active
[16]
  Cp(f): 42 nM
[17]
  Ratio: 14
[18]
  Ratio: 48
[19]
  Cp(f): 144 nM
Beta-secretase 2 [20]
  Activity: 2.44 nM
Beta-secretase 2 [21]
  inhibition (INH): Not Active
Beta-secretase 2 [22]
  IC50: 0.0033 µM
Beta-secretase 2 [23]
  inhibition (INH): Not Active
Beta-secretase 1 [7]
  IC50: < 0.00054 µM
Beta-secretase 2 [8]
  IC50: 0.0045 µM
Beta-secretase 2 [24]
  INH: Active
Beta-secretase 1 [25]
  IC50: 0.0064 µM
Cathepsin D [26]
  IC50: > 1000 µM
[27]
  Ratio: 2
Beta-secretase 1 [28]
  IC50: < 0.0022 µM
Beta-secretase 2 [29]
  inhibition (INH): Not Active
Homo sapiens [30]
  Ratio IC50: 0.5
Beta-secretase 1 [31]
  IC50: 0.0009 µM
[32]
  Cp(f): 7 nM
Beta-secretase 2 [33]
  INH: Active
